Assay results taken from ChEMBL document CHEMBL2424583, “Structure-activity relationship and in vitro and in vivo evaluation of the potent cytotoxic anti-microtubule agent N-(4-methoxyphenyl)-N,2,6-trimethyl-6,7-dihydro-5H-cyclopenta[d]pyrimidin-4-aminium chloride and its analogues as antitumor agents” (J Med Chem, 2013).

Columns and labels:
[1] = test system: M14; test: Cytotoxicity against human M14 cells assessed as growth inhibition after 48 hrs by SRB assay; type: functional; conditions: M14, 48 h
[2] = test system: SF-539; test: Cytotoxicity against human SF539 cells assessed as growth inhibition after 48 hrs by SRB assay; type: functional; conditions: SF-539, 48 h
[3] = test system: BT-549; test: Cytotoxicity against human BT549 cells assessed as growth inhibition after 48 hrs by SRB assay; type: functional; conditions: BT-549, 48 h
[4] = test system: ACHN; test: Cytotoxicity against human ACHN cells assessed as growth inhibition after 48 hrs by SRB assay; type: functional
[5] = test system: SR; test: Cytotoxicity against human SR cells assessed as growth inhibition after 48 hrs by SRB assay; type: functional
[6] = test system: SK-MEL-2; test: Cytotoxicity against human SK-MEL-2 cells assessed as growth inhibition after 48 hrs by SRB assay; type: functional; conditions: SK-MEL-2, 48 h
[7] = test system: RPMI-8226; test: Cytotoxicity against human RPMI8226 cells assessed as growth inhibition after 48 hrs by SRB assay; type: functional; conditions: RPMI-8226, 48 h
[8] = test system: HCT-116; test: Cytotoxicity against human HCT116 cells assessed as growth inhibition after 48 hrs by SRB assay; type: functional; conditions: HCT-116, 48 h
[9] = test system: OVCAR-3; test: Cytotoxicity against human OVCAR3 cells assessed as growth inhibition after 48 hrs by SRB assay; type: functional; conditions: OVCAR-3, 48 h
[10] = test system: UACC-62; test: Cytotoxicity against human UACC62 cells assessed as growth inhibition after 48 hrs by SRB assay; type: functional; conditions: UACC-62, 48 h
[11] = test system: HOP-92; test: Cytotoxicity against human HOP92 cells assessed as growth inhibition after 48 hrs by SRB assay; type: functional; conditions: HOP-92, 48 h
[12] = test system: SW-620; test: Cytotoxicity against human SW620 cells assessed as growth inhibition after 48 hrs by SRB assay; type: functional; conditions: SW-620, 48 h
[13] = test system: SNB-75; test: Cytotoxicity against human SNB75 cells assessed as growth inhibition after 48 hrs by SRB assay; type: functional; conditions: SNB-75, 48 h
[14] = test system: SK-OV-3; test: Antiproliferative activity against human SKOV3 cells after 48 hrs by SRB assay; type: functional, cell-based; conditions: SK-OV-3, 48 h
Outline: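 Isogenic pairs: parental SK-OV-3 alongside its Pgp-overexpressing subline MDR-M6-6, and parental HeLa alongside βIII-tubulin-transfected HeLa. Antiproliferative IC50 measured by sulforhodamine B assay, averaged from at least three independent experiments ± SD. Relative resistance is the transduced-line IC50 divided by the parental-line IC50.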

[15] = test system: MDA-MB-435; test: Cytotoxicity against human MDA-MB-435 cells assessed as growth inhibition after 48 hrs by SRB assay; type: functional; conditions: MDA-MB-435, 48 h
[16] = test system: HCC 2998; test: Cytotoxicity against human HCC2998 cells assessed as growth inhibition after 48 hrs by SRB assay; type: functional; conditions: HCC 2998, 48 h
[17] = test system: HL-60(TB); test: Cytotoxicity against human HL-60(TB) cells assessed as growth inhibition after 48 hrs by SRB assay; type: functional; conditions: HL-60, 48 h
[18] = test system: SK-MEL-5; test: Cytotoxicity against human SK-MEL-5 cells assessed as growth inhibition after 48 hrs by SRB assay; type: functional; conditions: SK-MEL-5, 48 h
[19] = test system: OVCAR-5; test: Cytotoxicity against human OVCAR5 cells assessed as growth inhibition after 48 hrs by SRB assay; type: functional; conditions: OVCAR-5, 48 h
[20] = Cytotoxicity against human NCI-ADR-RES cells assessed as growth inhibition after 48 hrs by SRB assay; type: functional
[21] = test system: SF-268; test: Cytotoxicity against human SF268 cells assessed as growth inhibition after 48 hrs by SRB assay; type: functional; conditions: SF-268, 48 h
[22] = test system: TK-10; test: Cytotoxicity against human TK10 cells assessed as growth inhibition after 48 hrs by SRB assay; type: functional; conditions: TK-10, 48 h
[23] = target: T1, Tubulin (Sus scrofa) (UniProt P02554+P02550); test: Displacement of [3H]-colchicine from pig brain tubulin at 1 uM after 10 mins by scintillation counting analysis relative to control
T1 sequence (P02550 whole entry, looked up): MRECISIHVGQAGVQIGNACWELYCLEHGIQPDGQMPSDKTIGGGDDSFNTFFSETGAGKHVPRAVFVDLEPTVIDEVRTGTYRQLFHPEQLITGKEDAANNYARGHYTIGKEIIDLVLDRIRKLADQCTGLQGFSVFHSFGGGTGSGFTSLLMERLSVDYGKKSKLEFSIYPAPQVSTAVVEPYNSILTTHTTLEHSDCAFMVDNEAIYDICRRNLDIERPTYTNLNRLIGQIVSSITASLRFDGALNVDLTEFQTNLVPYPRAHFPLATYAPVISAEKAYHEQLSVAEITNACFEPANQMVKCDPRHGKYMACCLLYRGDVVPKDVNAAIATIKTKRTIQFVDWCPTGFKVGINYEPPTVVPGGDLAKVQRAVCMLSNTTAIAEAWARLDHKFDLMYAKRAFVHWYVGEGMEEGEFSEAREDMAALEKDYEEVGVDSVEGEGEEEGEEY
T1 sequence (P02554 whole entry, looked up): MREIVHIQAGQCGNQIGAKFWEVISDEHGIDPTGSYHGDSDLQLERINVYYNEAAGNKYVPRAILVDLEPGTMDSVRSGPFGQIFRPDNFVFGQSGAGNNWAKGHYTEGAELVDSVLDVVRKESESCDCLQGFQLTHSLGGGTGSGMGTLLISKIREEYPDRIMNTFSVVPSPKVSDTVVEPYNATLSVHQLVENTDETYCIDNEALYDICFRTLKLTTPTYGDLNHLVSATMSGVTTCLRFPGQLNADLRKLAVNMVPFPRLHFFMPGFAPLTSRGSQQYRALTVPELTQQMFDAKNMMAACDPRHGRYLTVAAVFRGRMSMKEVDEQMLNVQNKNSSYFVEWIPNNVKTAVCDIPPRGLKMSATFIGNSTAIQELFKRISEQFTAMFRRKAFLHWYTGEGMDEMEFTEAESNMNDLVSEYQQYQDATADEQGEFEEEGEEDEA

[24] = test system: CCRF-CEM; test: Cytotoxicity against human CCRF-CEM cells assessed as growth inhibition after 48 hrs by SRB assay; type: functional
[25] = test system: A549; test: Cytotoxicity against human A549 cells assessed as growth inhibition after 48 hrs by SRB assay; type: functional; conditions: A549, 48 h
[26] = test system: NCI-H226; test: Cytotoxicity against human NCI-H226 cells assessed as growth inhibition after 48 hrs by SRB assay; type: functional; conditions: NCI-H226, 48 h
[27] = test system: DU-145; test: Cytotoxicity against human DU145 cells assessed as growth inhibition after 48 hrs by SRB assay; type: functional; conditions: DU-145, 48 h
[28] = test system: NCI-H23; test: Cytotoxicity against human NCI-H23 cells assessed as growth inhibition after 48 hrs by SRB assay; type: functional; conditions: NCI-H23, 48 h
[29] = test system: PC-3; test: Cytotoxicity against human PC3 cells assessed as growth inhibition after 48 hrs by SRB assay; type: functional; conditions: PC-3, 48 h
[30] = test system: LOX IMVI; test: Cytotoxicity against human LOXIMVI cells assessed as growth inhibition after 48 hrs by SRB assay; type: functional
[31] = test system: NCI-H522; test: Cytotoxicity against human NCI-H522 cells assessed as growth inhibition after 48 hrs by SRB assay; type: functional; conditions: NCI-H522, 48 h
[32] = test system: K562; test: Cytotoxicity against human K562 cells assessed as growth inhibition after 48 hrs by SRB assay; type: functional; conditions: K562, 48 h
[33] = test system: OVCAR-8; test: Cytotoxicity against human OVCAR8 cells assessed as growth inhibition after 48 hrs by SRB assay; type: functional; conditions: OVCAR-8, 48 h
[34] = target: T1, Tubulin (Sus scrofa); test: Displacement of [3H]-colchicine from pig brain tubulin at 5 uM after 10 mins by scintillation counting analysis relative to control
[35] = test system: IGROV-1; test: Cytotoxicity against human IGROV1 cells assessed as growth inhibition after 48 hrs by SRB assay; type: functional; conditions: IGROV-1, 48 h
[36] = test system: SNB-19; test: Cytotoxicity against human SNB19 cells assessed as growth inhibition after 48 hrs by SRB assay; type: functional; conditions: SNB-19, 48 h
[37] = test system: A498; test: Cytotoxicity against human A498 cells assessed as growth inhibition after 48 hrs by SRB assay; type: functional; conditions: A498, 48 h
[38] = test system: U-251; test: Cytotoxicity against human U251 cells assessed as growth inhibition after 48 hrs by SRB assay; type: functional; conditions: U-251, 48 h
[39] = test system: NCI-H322M; test: Cytotoxicity against human NCI-H322M cells assessed as growth inhibition after 48 hrs by SRB assay; type: functional
[40] = test system: SN12C; test: Cytotoxicity against human SN12C cells assessed as growth inhibition after 48 hrs by SRB assay; type: functional
[41] = test system: HT-29; test: Cytotoxicity against human HT-29 cells assessed as growth inhibition after 48 hrs by SRB assay; type: functional; conditions: HT-29, 48 h
[42] = Cytotoxicity against human EKVX cells assessed as growth inhibition after 48 hrs by SRB assay; type: functional
[43] = test system: SK-MEL-28; test: Cytotoxicity against human SK-MEL-28 cells assessed as growth inhibition after 48 hrs by SRB assay; type: functional; conditions: SK-MEL-28, 48 h
[44] = test system: UO-31; test: Cytotoxicity against human UO31 cells assessed as growth inhibition after 48 hrs by SRB assay; type: functional; conditions: UO-31, 48 h

COc1ccc(N(C)c2nc(C)nc3c2CCC3)cc1.Cl
GI50 [1]: < 10 nM | GI50 [2]: < 10 nM | GI50 [3]: 21.8 nM | GI50 [4]: < 10 nM | GI50 [5]: < 10 nM | GI50 [6]: 11.9 nM | GI50 [7]: 14.3 nM | GI50 [8]: < 10 nM | GI50 [9]: < 10 nM | GI50 [10]: < 10 nM | GI50 [11]: 16 nM | GI50 [12]: < 10 nM | GI50 [13]: < 10 nM | IC50 [14]: 11.3 nM | GI50 [15]: < 10 nM | GI50 [16]: 16.4 nM | GI50 [17]: < 10 nM | GI50 [18]: < 10 nM | GI50 [19]: 36.4 nM | GI50 [20]: < 10 nM | GI50 [21]: 13.9 nM | GI50 [22]: 42.7 nM | inhibition [23]: 70% | GI50 [24]: < 10 nM | GI50 [25]: 15 nM | GI50 [26]: 34.7 nM | GI50 [27]: 19.6 nM | GI50 [28]: 22.3 nM | GI50 [29]: < 10 nM | GI50 [30]: 18.4 nM | GI50 [31]: < 10 nM | GI50 [32]: < 10 nM | GI50 [33]: 21.8 nM | inhibition [34]: 92% | GI50 [35]: 12.8 nM | GI50 [36]: 17 nM | GI50 [37]: < 10 nM | GI50 [38]: < 10 nM | GI50 [39]: 48.8 nM | GI50 [40]: 33 nM | GI50 [41]: < 10 nM | GI50 [42]: 34.8 nM | GI50 [43]: < 10 nM | GI50 [44]: 46.1 nM

COc1ccc(N(C)c2nc(C)nc3c2CC(C)C3)cc1.Cl (racemic)
GI50 [1]: 10.2 nM | GI50 [2]: 11.4 nM | GI50 [3]: 21.9 nM | GI50 [4]: 14.6 nM | GI50 [5]: < 10 nM | GI50 [6]: 33.1 nM | GI50 [7]: 15.7 nM | GI50 [8]: 15.1 nM | GI50 [9]: < 10 nM | GI50 [10]: < 10 nM | GI50 [11]: 55.4 nM | GI50 [12]: < 10 nM | GI50 [13]: < 10 nM | IC50 [14]: 38.6 nM | GI50 [15]: < 10 nM | GI50 [16]: 24 nM | GI50 [17]: < 10 nM | GI50 [18]: < 10 nM | GI50 [19]: 38.5 nM | GI50 [20]: < 10 nM | GI50 [21]: 15.2 nM | GI50 [22]: 292 nM | inhibition [23]: 60% | GI50 [24]: 16.3 nM | GI50 [25]: 24.4 nM | GI50 [26]: 31.5 nM | GI50 [27]: 21.4 nM | GI50 [28]: 16.4 nM | GI50 [29]: 14.6 nM | GI50 [30]: 22.7 nM | GI50 [31]: < 10 nM | GI50 [32]: < 10 nM | GI50 [33]: 32.8 nM | inhibition (INH) [34]: 84% | GI50 [35]: 11 nM | GI50 [36]: 36.9 nM | GI50 [37]: < 10 nM | GI50 [38]: 12.5 nM | GI50 [39]: 59 nM | GI50 [40]: 31.8 nM | GI50 [41]: 11.8 nM | GI50 [42]: 19.6 nM | GI50 [43]: < 10 nM | GI50 [44]: 13.4 nM
